Experimental findings from ChEMBL document CHEMBL4011632, “Design, Synthesis, and Evaluation of Thiazolidine-2,4-dione Derivatives as a Novel Class of Glutaminase Inhibitors” (J Med Chem, 2017) are described below.

The structures appear in SMILES notation.

For the assay, the system named is ASPC1. In words: Antitumor activity against human Aspc-1 cells xenografted in Balb/cAnN.Cg-Foxn1nu/CrlNarl mouse assessed as tumor growth inhibition at 25 mg/kg, ip once daily administered for 5 days followed by 2 days without dosing for 43 days relative to control. In kind it is functional. Conditions: read-out: TGI. In outline: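 Male nude mice (7−8 weeks, 18−22 g) received 4.5 × 10^6 AsPC-1 cells sc in the right flank, in HBSS mixed 1:1 with Matrigel. Mice were randomized once mean tumor reached ~100 mm3 (day 1). Dosing was ip once daily, 5 days on/2 days off, with 2% DMSO/PBS as vehicle. Tumors were measured twice weekly, V = ab²/2. %TGI = [1 − ((Tt − T0)/(Ct − C0))] × 100 from median volumes; Student's t test.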

`Cc1cc(/C=C2\SC(=O)NC2=O)c(C)n1-c1ccc(-c2ccc(/C=C3\SC(=O)NC3=O)cc2)cc1`: the inhibition in vivo at 25 mg/kg worked out at 60%.
